Source: ChEMBL document CHEMBL4184168, “Anticancer activities of emetine prodrugs that are proteolytically activated by the prostate specific antigen (PSA) and evaluation of in vivo toxicity of emetine derivatives” (Bioorg Med Chem, 2017)
Calls of active or inactive are those of the source. No cut-off for these calls is given here. *1 amine or outer side, *2 acyl side, *3 side chain or, on linkers, in order; H or OH if unused. Where a SMILES comes first, the peptide text is derived from it. [ ]: non-standard residue; d: D form. The star is where a group is joined. Emetine(N2') = CC[C@H]1CN2CCc3cc(OC)c(OC)cc3[C@@H]2C[C@@H]1C[C@@H]1c2cc(OC)c(OC)cc2CCN1*; PABC = O=C(OCc1ccc(N[*:1])cc1)[*:2]

How the values were obtained:
[1] = system: Mus musculus; experiment: Toxicity in Balb/C mouse assessed as mortality at >100 mg/kg, iv; type: organism-based; conditions: in vivo
Procedure, shortened: (§1)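 Male Balb/c mice, eight weeks old, about 25 g. Single IV bolus of 200 μL, doses ranging from 8 to 100 mg/kg, in 1% DMSO/saline or 10% cremophor/saline; vehicle-only controls. Each dose tested in triplicate. Mice watched for convulsions, death and behaviour after injection to set the maximum tolerated dose.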

[2] = system: Mus musculus; experiment: Toxicity in Balb/C mouse assessed as change in behavior at >100 mg/kg, iv; type: organism-based; conditions: in vivo; procedure, shortened: as §1
[3] = Toxicity in iv dosed Balb/C mouse; type: organism-based; conditions: in vivo; procedure, shortened: as §1
[4] = biological target: T1, Prostate-specific antigen (Homo sapiens, UniProt P07288); experiment: (§2) Prodrug activation in human plasma assessed as human PSA mediated 4-((S)-2-((S)-2-Amino-3-hydroxypropanamido)-4-methylpentanamido)benzyl(R)-1-(((2R,3R,11bS)-3-ethyl-9,10-dimethoxy-1,3,4,6,7,11b-hexahydro-2H-pyrido[2,1-a]isoquinolin-2-yl)methyl)-6,7-dimethoxy-3,4-dihydroisoquinoline-2(1H)-carboxylate formation at 200 uM after 48 hrs by HPLC-MS analysis
T1 sequence (P07288 whole entry): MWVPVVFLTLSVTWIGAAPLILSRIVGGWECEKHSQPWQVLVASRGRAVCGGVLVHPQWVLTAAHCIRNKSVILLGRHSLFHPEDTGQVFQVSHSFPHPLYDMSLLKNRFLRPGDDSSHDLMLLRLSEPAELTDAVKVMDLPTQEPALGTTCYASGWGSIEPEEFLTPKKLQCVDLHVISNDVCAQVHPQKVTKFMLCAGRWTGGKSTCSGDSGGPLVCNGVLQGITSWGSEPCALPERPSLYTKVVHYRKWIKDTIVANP

[5] = Prodrug activation assessed as emetine formation at […] in presence of 10% FBS after 5 days by HPLC-MS analysis; conditions: cattle, 120 h
Procedure, shortened: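 No enzyme added. 10 mM DMSO stock diluted to 200 μM final (2% DMSO) in PBS, 10% FBS in PBS, or conditioned RPMI (supernatant of LNCaP culture grown to about 95% confluency). Shaken at 37 °C, quenched with cold acetonitrile, centrifuged, supernatant analysed by reversed-phase C18 HPLC (215/285 nm) and ESI-MS.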

[6] = system: LNCaP; experiment: Antiproliferative activity against human LNCAP cells expressing PSA after 3 days by MTT assay; type: functional, cell-based
Procedure, shortened: (§3)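 LNCaP seeded at 5 × 10^3 cells/well; PC3, CWR22Rv1 and MDA-MB-231 at 2.5 × 10^3. The first three were grown in RPMI and MDA-MB-231 in DMEM, each with 10% FBS. After 24 h attachment, cells got final 10, 50, 100, 1000 or 10,000 nM (0.1% DMSO) in eight replicates. Viable cells by MTT on day 0, 3 and 5, A570 corrected at 650 nm. Experiments run at least twice.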

[7] = system: PC-3; experiment: Antiproliferative activity against human PC3 cells after 3 days by MTT assay; type: functional, cell-based; procedure, shortened: as §3
[8] = system: CWR22R; experiment: Antiproliferative activity against human CWR22Rv1 cells expressing PSA after 3 days by MTT assay; type: functional, cell-based; procedure, shortened: as §3
[9] = system: Mus musculus; experiment: Toxicity in Balb/C mouse assessed as convulsion at >25 mg/kg, iv after 1 min; type: organism-based; conditions: in vivo; procedure, shortened: as §1
[10] = biological target: T1, Prostate-specific antigen; experiment: as §2, with “activation” for “activation in human plasma”, “formation” for “formation at 200 uM after 48 hrs”; conditions: TDE = time-dependent effect
Procedure, shortened: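 10 mM DMSO stock diluted to 200 μM final in PSA buffer (50 mM Tris·HCl, 100 mM NaCl, pH 7.4) with purified PSA at 20 μg/mL final and 2% DMSO. Shaken at 37 °C. Aliquots taken at time points, quenched with cold acetonitrile, held on ice, centrifuged, then analysed by reversed-phase C18 HPLC (215/285 nm) and mass spectrometry.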

[11] = biological target: T1, Prostate-specific antigen; experiment: Prodrug activation in human plasma assessed as human PSA mediated emetine formation at 200 uM after 48 hrs by HPLC-MS analysis
[12] = system: Mus musculus; experiment: Toxicity in Balb/C mouse assessed as convulsion at 16 mg/kg, iv up to 1 min; type: organism-based; conditions: in vivo; procedure, shortened: as §1
[13] = system: Mus musculus; experiment: Toxicity in Balb/C mouse assessed as death at 16 mg/kg, iv up to 1 min; type: organism-based; conditions: in vivo; procedure, shortened: as §1
[14] = system: Mus musculus; experiment: Toxicity in Balb/C mouse at >100 mg/kg, iv; type: organism-based; conditions: in vivo; procedure, shortened: as §1
[15] = system: Mus musculus; experiment: Toxicity in Balb/C mouse assessed as convulsion at >25 mg/kg, iv up to 1 min; type: organism-based; conditions: in vivo; procedure, shortened: as §1
[16] = system: Mus musculus; experiment: Toxicity in Balb/C mouse assessed as death at >25 mg/kg, iv up to 1 min; type: organism-based; conditions: in vivo; procedure, shortened: as §1
[17] = system: LNCaP; experiment: Antiproliferative activity against human LNCAP cells expressing PSA at 10000 nM after 3 days by MTT assay; type: functional, cell-based; procedure, shortened: as §3
[18] = system: PC-3; experiment: Antiproliferative activity against human PC3 cells at 10000 nM after 3 days by MTT assay; type: functional, cell-based; procedure, shortened: as §3

## CC[C@H]1CN2CCc3cc(OC)c(OC)cc3[C@@H]2C[C@@H]1C[C@@H]1c2cc(OC)c(OC)cc2CCN1C(=O)/C=C(/CC(=O)O)C(=O)O
[1]
  Activity: Non-Toxic
[2]
  Activity: Non-Toxic
[3]
  MTD: > 100 mg/kg

## CC[C@H]1CN2CCc3cc(OC)c(OC)cc3[C@@H]2C[C@@H]1C[C@@H]1c2cc(OC)c(OC)cc2CCN1C(=O)/C=C(/C)C(=O)O
[1]
  Activity: Non-Toxic
[2]
  Activity: Non-Toxic
[3]
  MTD: > 100 mg/kg

## CC[C@H]1CN2CCc3cc(OC)c(OC)cc3[C@@H]2C[C@@H]1C[C@@H]1c2cc(OC)c(OC)cc2CCN1C(=O)OCc1ccc(NC(=O)[C@H](CC(C)C)NC(=O)[C@H](CO)NC(=O)[C@H](CCC(N)=O)NC(=O)[C@H](CC(C)C)NC(=O)[C@H](CCCCN)NC(=O)[C@H](CO)NC(=O)[C@H](CO)NC(=O)[C@H](Cc2cnc[nH]2)NC(C)=O)cc1 (Ac-HSSKLQSL[PABC]-{Emetine(N2')})
[4]
  Drug metabolism: Metabolite_Notdetected
[5]
  Drug metabolism: Metabolite_Notdetected
[6]
  Activity: Dose-dependent effect
[6]; 72 h
  IC50: 59 nM
[7]
  Activity: Dose-dependent effect
[7]; PC-3, 72 h
  IC50: 538 nM
[8]
  Activity: Dose-dependent effect
[8]; 22Rv1, 72 h
  IC50: 75.8 nM
[9]
  Activity: Toxic
[10]
  Drug metabolism: Tde
[11]
  Drug metabolism: Metabolite_Notdetected
[3]
  MTD: 25 mg/kg

## CC[C@H]1CN2CCc3cc(OC)c(OC)cc3[C@@H]2C[C@@H]1C[C@@H]1c2cc(OC)c(OC)cc2CCN1C(=O)[C@@H]1CCCN1C(=O)[C@H](C)N
[12]
  Activity: Toxic
[13]
  Activity: Toxic

## CC[C@H]1CN2CCc3cc(OC)c(OC)cc3[C@@H]2C[C@@H]1C[C@@H]1c2cc(OC)c(OC)cc2CCN1C(=S)Nc1ccccc1
[1]
  Activity: Non-Toxic
[2]
  Activity: Non-Toxic
[3]
  MTD: > 100 mg/kg
[14]
  Activity: Non-Toxic

## CC[C@H]1CN2CCc3cc(OC)c(OC)cc3[C@@H]2C[C@@H]1C[C@@H]1c2cc(OC)c(OC)cc2CCN1C(=O)OCc1ccc(NC(=O)[C@@H]2CCCN2C(=O)[C@H](C)NC(=O)[C@@H]2CCCN2C(=O)CNC(=O)[C@H](C)NC(=O)[C@@H]2CCCN2C(=O)CNC(=O)[C@H](CO)NC(=O)[C@H](C)NC(C)=O)cc1 (Ac-ASGPAGPAP[PABC]-{Emetine(N2')})
[15]
  Activity: Toxic
[16]
  Activity: Toxic
[3]
  MTD: 25 mg/kg

## CC[C@@H]1C[C@@H](C[C@@H]2c3cc(OC)c(OC)cc3CCN2C(=O)OCc2ccc(NC(=O)[C@H](CC(C)C)NC(=O)[C@H](CO)NC(C)=O)cc2)[C@H]2c3cc(OC)c(OC)cc3CCN2C1
[17]
  Activity: Active
[18]
  Activity: Active

## CC[C@H]1CN2CCc3cc(OC)c(OC)cc3[C@@H]2C[C@@H]1C[C@@H]1c2cc(OC)c(OC)cc2CCN1C(=O)CCC(=O)O
[1]
  Activity: Non-Toxic
[2]
  Activity: Non-Toxic
[3]
  MTD: > 100 mg/kg
